The text below walks through data of ChEMBL document CHEMBL4342434, “Identification of HUHS190, a human naftopidil metabolite, as a novel anti-bladder cancer drug” (Bioorg Med Chem Lett, 2020).

Structures are written as SMILES.

The subject of series [1] is KK-47 cell line. Kind of series: Antiproliferative activity against human KK47 cells assessed as reduction in cell viability incubated for 48 hrs by MTT assay. Conditions: KK-47, 48 h. It is filed as functional, cell-based. In outline:
(§1)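 Growth inhibition was measured in vitro on human lines: HEK293 (embryonic kidney), PNT1A (normal prostate epithelium immortalized with SV40), PC3 and DU145 (prostate cancer), KK47 and T24 (bladder carcinoma) and 786-O (kidney carcinoma). IC50 in µM was taken from dose–response curves for each cell line.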
(Tetrazolium assays rely on reduction of a dye to a coloured formazan, in cell work by metabolically active cells.)

The test system of series [2] is DU-145. Description: Antiproliferative activity against human DU145 cells assessed as reduction in cell viability incubated for 48 hrs by MTT assay. As to conditions: DU-145, 48 h. The class given is functional, cell-based. In outline: as §1
Series [3] relates to 786-0. Kind of series: Antiproliferative activity against human 786-O cells assessed as reduction in cell viability incubated for 48 hrs by MTT assay. It is filed as functional, cell-based. Conditions: 786-0, 48 h. In outline: as §1
Series [4] deals with HEK293. Kind of series: Cytotoxicity against human HEK293 cells assessed as reduction in cell viability incubated for 48 hrs by MTT assay. It is filed as cell-based. Conditions: HEK293, 48 h. In outline: as §1
Series [5] relates to T-24. Description: Antiproliferative activity against human T24 cells assessed as reduction in cell viability incubated for 48 hrs by MTT assay. The class given is functional, cell-based. Conditions: T-24, 48 h. In outline:
as §1

The subject of series [6] is PC-3. Kind of series: Antiproliferative activity against human PC3 cells assessed as reduction in cell viability incubated for 48 hrs by MTT assay. The class given is functional, cell-based. Conditions: PC-3, 48 h. Put shortly:
as §1

Series [7] concerns PNT1A. Kind of series: Cytotoxicity against human PNT1A cells assessed as reduction in cell viability incubated for 48 hrs by MTT assay. The class given is cell-based. In outline: as §1
Series [8] is described as follows: Antitumor activity against mouse MB49 cells xenografted in C57BL/6 mouse bladder cancer model assessed as death rate at 50 mg/ml dosed via intravesical instillation through catheter for 2 hrs and measured after 28 days relative to control. It is filed as functional. Put shortly: (§2)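 MB49 cells (C57BL/6-derived) were injected by needle into the bladder smooth-muscle layer of anaesthetised C57BL/6 mice after laparotomy. The same day (day 0), a single intravesical instillation was given and held in the bladder for 2 h, with saline as the control. Deaths were recorded over 4 weeks, to day 28.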

Series [9] is described as follows: AUC (0 to 6 hrs) in Sprague-Dawley rat at 32 mg/kg, po measured upto 6 hrs by HPLC analysis. It is filed as ADME, organism-based. Further details: dose 32 mg/kg, time < 6 hr, route oral. As to conditions: in vivo.
The nature of series [10]: Antiproliferative activity against mouse MB49 cells assessed as reduction in cell viability after 72 hrs by WST-8 assay. The class given is functional, cell-based. Conditions: MB49, 72 h.
A short description of series [11]: Toxicity in C57BL/6 mouse bladder cancer model xenografted with mouse MB49 cells at 50 mg/ml dosed via intravesical instillation through catheter for 2 hrs and measured for 28 days. It is filed as organism-based. Conditions: in vivo, other. Put shortly:
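[…] model: a small number of MB49 cells (C57BL/6-derived) were injected by needle into the bladder smooth muscle of C57BL/6 mice after laparotomy under anaesthesia. Compound at 50 mg/mL was then given once by intravesical instillation and kept for 2 h. Day 0 was implantation/dosing, and survival was followed for 4 weeks. Saline, BCG (2 mg/mL) and pirarubicin (1 mg/mL) served as comparators.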

Series [12] in a line: Cmax in Sprague-Dawley rat at 32 mg/kg, po measured after 15 mins by HPLC analysis. As to conditions: in vivo. Further details: dose 32 mg/kg, route oral. It is filed as ADME, organism-based.
Series [13] is described as follows: Antitumor activity against mouse MB49 cells xenografted in C57BL/6 mouse bladder cancer model assessed as death rate at 1 mg/ml dosed via intravesical instillation through catheter for 2 hrs and measured after 28 days relative to control. The class given is functional. Put shortly: as §2
In series [14] the test system is L5178Y. Description: Antiproliferative activity against mouse L5178Y cells assessed as reduction in cell viability. It is filed as functional, cell-based.
The nature of series [15]: Antiproliferative activity against C3H mouse MBT2 cells assessed as reduction in cell viability. It is filed as functional, cell-based.

As a reminder, the IC50 is the midpoint of a concentration-inhibition curve. Take `COc1cc(O)ccc1N1CCN(CC(O)COc2ccc(O)c3ccccc23)CC1` (stereo not drawn): the IC50 in series [1] was over 50 µM; in series [2] it was over 50 µM; in series [3], 38.7 µM; in series [4] it was over 50 µM; in series [5], 37.4 µM; in series [6] it was 45.7 µM. Further, the IC50 in series [7] was 37.2 µM.
Usually mortality stands for the share of the test organisms that died. Usually AUC(0-t) stands for the area under the concentration-time curve up to a stated or last time point. Read a high AUC(0-t) as high exposure. What is called Cmax is the peak of the concentration-time curve. `COc1cc(O)ccc1N1CCN(CC(O)COc2cccc3ccccc23)CC1` (stereo not drawn): the IC50 in series [1] was 11.8 µM; in series [2], 17.2 µM; in [3], 11.4 µM; in series [4], over 50 µM; in series [10], 12 µM; in series [5], 10.5 µM. For the same compound, the IC50 was 24.4 µM in [6] and over 50 µM in series [7]. The mortality in series [8] is 30%. This compound also came in with an AUC(0-t) at 6 h in series [9] of 204 ng·h/mL. Moreover, the Activity result in series [11] is “Non-Toxic”. For the same compound, the Cmax in [12] came out at 397 ng/mL.
Turning to `Oc1ccc(N2CCN(CC(O)COc3ccc(O)c4ccccc34)CC2)c(O)c1` (stereo not drawn), the IC50 in series [1] came to 17.9 µM; in [2], 20.3 µM; in series [3] it was 18.5 µM; in [4] it was 40.4 µM; in series [5] it was 15.6 µM; in series [6], 17.7 µM. Moreover, the IC50 in [7] came out at 17.1 µM.
As for `Oc1ccccc1N1CCN(CC(O)COc2ccc(O)c3ccccc23)CC1` (stereo not drawn), the IC50 in [1] was 33 µM; in [2] it was over 50 µM; in [3], 9.7 µM; in [4], over 50 µM; in series [5] it was 14.8 µM; in [6] it was 26.1 µM. Also, the IC50 in series [7] is 37.4 µM.
For the compound `Oc1ccc(N2CCN(CC(O)COc3cccc4ccccc34)CC2)c(O)c1` (stereo not drawn), the IC50 in series [1] was 9.6 µM; in series [2], 11.6 µM; in [3], 17.5 µM; in series [4], over 50 µM; in series [5], 13.4 µM; in series [6], 30.3 µM. Moreover, in series [7], the IC50 is 29.9 µM.
Take `Oc1ccccc1N1CCN(CC(O)COc2cccc3ccccc23)CC1` (stereo not drawn): the half-maximal inhibitory concentration (IC50) in series [1] was 18.9 µM; in series [2], 18 µM; in [3], 18.7 µM; in series [4], over 50 µM; in [5], 18 µM; in series [6], 21.7 µM. Further, the IC50 in series [7] was found to be 22.2 µM.
For the compound `COc1ccccc1N1CCN(CC(O)COc2ccc(O)c3ccccc23)CC1` (stereo not drawn), the IC50 is 17.6 µM in series [1]; 35.1 µM in [2]; 46.9 µM in [3]; over 50 µM in [4]; 16.1 µM in series [5]; 28 µM in series [6]. In addition, the IC50 in [7] was determined as 34.9 µM.
For the compound `COc1ccccc1N1CCN(CC(O)COc2cccc3ccccc23)CC1` (stereo not drawn) [NAFTOPIDIL], the IC50 in series [1] came out at 19 µM; in series [2], 21.1 µM; in series [3] it was 13.3 µM; in series [4] it was 47.3 µM; in [10], 23 µM; in series [5], 18.5 µM. Besides, the IC50 in series [6] was determined as 31.2 µM; in series [7], 27 µM. Further, the AUC(0-t) at 6 h in series [9] is 202 ng·h/mL. Further, in series [12], the highest level (Cmax) was 110 ng/mL.
Regarding `COc1cccc2c1C(=O)c1c(O)c3c(c(O)c1C2=O)C[C@@](O)(C(=O)CO)C[C@@H]3O[C@H]1C[C@H](N)[C@H](O[C@@H]2CCCCO2)[C@H](C)O1` [PIRARUBICIN], the mortality in [13] is listed as 70 - 80%. The IC50 in [10] amounted to 0.022 µM; in series [14], 0.023 µM; in series [15], 0.022 µM.
